In ChEMBL document CHEMBL5724801, “EUbOPEN Chemogenomics Library - Multiplex” (2024):
“And” between values parts separate entries of the source, which are not always exact repeats. Equal values may be shown once.

How the values were obtained:
HEK-293T = assay: Multiplex assay against HEK293T; format: toxicity, cell-based; conditions: human
Summary of the method: (§1)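 Cells were classed with CellPathfinder machine-learning gating, first as Hoechst high-intensity objects or normal cells, then (normal cells) as healthy, pyknosed or fragmented nuclei, and finally (pyknosed cells) as mitotic or apoptotic. Staining of live cells at seeding used Hoechst33342, BioTracker Green Microtubule Cytoskeleton Dye, MitoTracker Red and Annexin V Alexa Fluor 680, with imaging on a CQ1 microscope at 37°C and 5% CO2 after compound addition. Tubulin, mitochondrial-mass and membrane-permeability phenotypes are per cents of healthy-nucleus cells.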

U2OS = assay: Multiplex assay against U2OS; format: toxicity, cell-based; conditions: human; summary of the method: as §1
[1] = 24 h, 1 µM, compound concentration 1 uM
[2] = 24 h, 10 µM, compound concentration 10 uM
[3] = 48 h, 1 µM, compound concentration 1 uM
[4] = 48 h, 10 µM, compound concentration 10 uM
[5] = 12 h, 1 µM, compound concentration 1 uM
[6] = 12 h, 10 µM, compound concentration 10 uM

With O=C(Nc1c[nH]nc1-c1nc2cc(CN3CCOCC3)ccc2[nH]1)NC1CC1 [AT-9283] the “Total Cell Count” value (HEK-293T; [1]) was 283 and 153, the “Population Apoptotic (%)” value (HEK-293T; [2]) was 24.17% and 28.99% and the “Population Fragmented Nuclei (%)” value (HEK-293T; [2]) was 0.37% and 0.67%. For the same compound, the “Population Hoechst High Intensity Objects (%)” value (HEK-293T; [2]) was 0.37% and 0%, the “Population Membrane Permeable-Phenotype (%)” value (HEK-293T; [2]) was 1.79% and 0% and the “Population Mitotic Cells (%)” value (HEK-293T; [2]) was 75.83% and 71.01%. The “Population Normal (%)” value (HEK-293T; [2]) was 99.63% and 100%, the “Population Pyknosed Nuclei (%)” value (HEK-293T; [2]) was 78.73% and 92.62% and the “Population Tubulin-Different-Phenotype (%)” value (HEK-293T; [2]) was 33.93% and 40%. The “Total Cell Count” value (HEK-293T; [2]) was 269 and 149, the “Population Apoptotic (%)” value (HEK-293T; [3]) was 44.44% and 22.06% and the “Population Fragmented Nuclei (%)” value (HEK-293T; [3]) was 2.23% and 0%. The “Population Healthy Nuclei (%)” value (HEK-293T; [3]) was 80.17% and 46.03%, the “Population Hoechst High Intensity Objects (%)” value (HEK-293T; [3]) was 0% and 0.79% and the “Population Membrane Permeable-Phenotype (%)” value (HEK-293T; [3]) was 3.83% and 1.72%. For the same compound, the “Population Mitochondria Different-Phenotype (%)” value (HEK-293T; [3]) was 49.13% and 22.41%, the “Population Mitotic Cells (%)” value (HEK-293T; [3]) was 55.56% and 77.94% and the “Population Normal (%)” value (HEK-293T; [3]) was 100% and 99.21%. The “Total Cell Count” value (HEK-293T; [3]) was 358 and 127, the “Population Apoptotic (%)” value (HEK-293T; [4]) was 52.36% and 56.2% and the “Population Fragmented Nuclei (%)” value (HEK-293T; [4]) was 1.67% and 2.67%. For the same compound, the “Population Hoechst High Intensity Objects (%)” value (HEK-293T; [4]) was 0.83% and 0%, the “Population Membrane Permeable-Phenotype (%)” value (HEK-293T; [4]) was 0% and the “Population Mitochondria Different-Phenotype (%)” value (HEK-293T; [4]) was 88.89% and 55.56%. For the same compound, the “Population Mitotic Cells (%)” value (HEK-293T; [4]) was 47.64% and 43.8%, the “Population Normal (%)” value (HEK-293T; [4]) was 99.17% and 100% and the “Population Pyknosed Nuclei (%)” value (HEK-293T; [4]) was 79.58% and 91.33%. The “Population Tubulin-Different-Phenotype (%)” value (HEK-293T; [4]) was 24.44% and 55.56%, the “Total Cell Count” value (HEK-293T; [4]) was 242 and 150 and the “Population Apoptotic (%)” value (U2OS; [5]) was 27.91% and 52.63%. The “Population Fragmented Nuclei (%)” value (U2OS; [5]) was 2.75% and 2.61%, the “Population Healthy Nuclei (%)” value (U2OS; [5]) was 85.4% and 84.97% and the “Population Hoechst High Intensity Objects (%)” value (U2OS; [5]) was 0%. The “Population Membrane Permeable-Phenotype (%)” value (U2OS; [5]) was 0.65% and 3.85%, the “Population Mitochondria Different-Phenotype (%)” value (U2OS; [5]) was 0.32% and 9.23% and the “Population Mitotic Cells (%)” value (U2OS; [5]) was 72.09% and 47.37%. The “Population Normal (%)” value (U2OS; [5]) was 100%, the “Population Pyknosed Nuclei (%)” value (U2OS; [5]) was 11.85% and 12.42% and the “Population Tubulin-Different-Phenotype (%)” value (U2OS; [5]) was 1.29% and 0%. The “Total Cell Count” value (U2OS; [5]) was 363 and 153, the “Population Apoptotic (%)” value (U2OS; [6]) was 43% and 36.73% and the “Population Fragmented Nuclei (%)” value (U2OS; [6]) was 6.56% and 13.38%. For the same compound, the “Population Healthy Nuclei (%)” value (U2OS; [6]) was 60.66% and 52.11%, the “Population Hoechst High Intensity Objects (%)” value (U2OS; [6]) was 0% and 0.7% and the “Population Membrane Permeable-Phenotype (%)” value (U2OS; [6]) was 1.62% and 5.41%. The “Population Mitochondria Different-Phenotype (%)” value (U2OS; [6]) was 0% and 14.86%, the “Population Mitotic Cells (%)” value (U2OS; [6]) was 57% and 63.27% and the “Population Normal (%)” value (U2OS; [6]) was 100% and 99.3%. The “Population Pyknosed Nuclei (%)” value (U2OS; [6]) was 32.79% and 34.51%, the “Population Tubulin-Different-Phenotype (%)” value (U2OS; [6]) was 2.16% and 2.7% and the “Total Cell Count” value (U2OS; [6]) was 305 and 143. The “Population Apoptotic (%)” value (U2OS; [1]) was 38.27% and 55.56%, the “Population Fragmented Nuclei (%)” value (U2OS; [1]) was 5.31% and 3.57% and the “Population Healthy Nuclei (%)” value (U2OS; [1]) was 73.21% and 75%. For the same compound, the “Population Hoechst High Intensity Objects (%)” value (U2OS; [1]) was 0%, the “Population Membrane Permeable-Phenotype (%)” value (U2OS; [1]) was 0.72% and 3.17% and the “Population Mitochondria Different-Phenotype (%)” value (U2OS; [1]) was 0% and 7.94%. The “Population Mitotic Cells (%)” value (U2OS; [1]) was 61.73% and 44.44%, the “Population Normal (%)” value (U2OS; [1]) was 100% and the “Population Pyknosed Nuclei (%)” value (U2OS; [1]) was 21.49% and 21.43%. For the same compound, the “Population Tubulin-Different-Phenotype (%)” value (U2OS; [1]) was 1.81% and 0%, the “Total Cell Count” value (U2OS; [1]) was 377 and 168 and the “Population Apoptotic (%)” value (U2OS; [2]) was 50.29% and 58.51%. The “Population Fragmented Nuclei (%)” value (U2OS; [2]) was 11.38% and 13.89%, the “Population Healthy Nuclei (%)” value (U2OS; [2]) was 28.28% and 20.83% and the “Population Hoechst High Intensity Objects (%)” value (U2OS; [2]) was 0.34% and 1.37%. The “Population Membrane Permeable-Phenotype (%)” value (U2OS; [2]) was 4.88% and 10%, the “Population Mitochondria Different-Phenotype (%)” value (U2OS; [2]) was 0% and 10% and the “Population Mitotic Cells (%)” value (U2OS; [2]) was 49.71% and 41.49%. For the same compound, the “Population Normal (%)” value (U2OS; [2]) was 99.66% and 98.63%, the “Population Pyknosed Nuclei (%)” value (U2OS; [2]) was 60.34% and 65.28% and the “Population Tubulin-Different-Phenotype (%)” value (U2OS; [2]) was 10.98% and 3.33%. The “Total Cell Count” value (U2OS; [2]) was 291 and 146, the “Population Apoptotic (%)” value (U2OS; [3]) was 55.84% and 65.43% and the “Population Fragmented Nuclei (%)” value (U2OS; [3]) was 5.53% and 3.43%. The “Population Healthy Nuclei (%)” value (U2OS; [3]) was 57.45% and 50.29%, the “Population Hoechst High Intensity Objects (%)” value (U2OS; [3]) was 0.24% and 0.57% and the “Population Membrane Permeable-Phenotype (%)” value (U2OS; [3]) was 4.6% and 11.36%. The “Population Mitotic Cells (%)” value (U2OS; [3]) was 44.16% and 34.57%, the “Population Normal (%)” value (U2OS; [3]) was 99.76% and 99.43% and the “Population Pyknosed Nuclei (%)” value (U2OS; [3]) was 37.02% and 46.29%. The “Population Tubulin-Different-Phenotype (%)” value (U2OS; [3]) was 11.3% and 13.64%, the “Total Cell Count” value (U2OS; [3]) was 417 and 176 and the “Population Apoptotic (%)” value (U2OS; [4]) was 69.51% and 86%. The “Population Fragmented Nuclei (%)” value (U2OS; [4]) was 9.83% and 10.61%, the “Population Healthy Nuclei (%)” value (U2OS; [4]) was 14.58% and 13.64% and the “Population Hoechst High Intensity Objects (%)” value (U2OS; [4]) was 0.34% and 0%. For the same compound, the “Population Membrane Permeable-Phenotype (%)” value (U2OS; [4]) was 27.91% and 11.11%, the “Population Mitochondria Different-Phenotype (%)” value (U2OS; [4]) was 0% and 5.56% and the “Population Mitotic Cells (%)” value (U2OS; [4]) was 30.49% and 14%. The “Population Normal (%)” value (U2OS; [4]) was 99.66% and 100%, the “Population Pyknosed Nuclei (%)” value (U2OS; [4]) was 75.59% and 75.76% and the “Population Tubulin-Different-Phenotype (%)” value (U2OS; [4]) was 58.14% and 50%. The “Total Cell Count” value (U2OS; [4]) was 296 and 132.
